Published values from different studies.
Each line is one published result; the experiments were not run side by side.
Sample: plasma

COc1cc2c(Nc3ccc(Br)cc3F)ncnc2cc1OCC1CCN(C)CC1
Cmax (human; oral; 85 mg/m²; multiple doses, once daily, patients): 716 ng/mL

C/C(=C\c1csc(C)n1)[C@@H]1C[C@@H]2O[C@]2(C)CCC[C@H](C)[C@H](O)[C@@H](C)C(=O)C(C)(C)[C@@H](O)CC(=O)N1
Cmax (human; intravenous; 20 mg/m²; patients): 249 ng/mL

CNC(=O)c1cc(Oc2ccc(NC(=O)Nc3cc(C(C)(C)C)nn3-c3ccc4ncccc4c3)c(F)c2)ccn1
Cmax (human; oral; 150 mg; multiple doses, twice daily): 308 ng/mL

COCCOc1cnc2ccn([C@H](C)c3nnc4c(F)cc(-c5cnn(C)c5)cn34)c(=O)c2c1
Cmax (human; oral; 150 mg; multiple doses, once daily, patients): 2910 ng/mL

Cn1c(=O)oc2ccc(-c3ccc(C[C@@H](C#N)NC(=O)[C@@H]4CNCCCO4)cc3)cc21
Cmax (male human; oral; 50 mg; single dose, healthy volunteers): 1040 nM

Cn1cc(-c2ccc(S(=O)(=O)[C@@H]3C[C@@H](C(=O)NC4(C#N)CC4)N(C(=O)C4(C(F)(F)F)CC4)C3)c(C(F)(F)F)c2)cn1
Cmax (human; oral; 1 mg; single dose, fasted, healthy volunteers): 4.51 ng/mL

CNCc1ccc(-c2[nH]c3cc(F)cc4c3c2CCNC4=O)cc1
Cmax (human; oral; 600 mg twice daily; multiple doses, steady state): 8190 nM

O=C(/C=C/c1cccc(S(=O)(=O)Nc2ccccc2)c1)NO
Cmax (human; intravenous; 2000 mg/m²; patients): 112000 ng/mL

CCCOc1ccc([C@H]2CNC(=O)N2c2ccc3[nH]cnc3c2)cc1
Cmax (human; oral; 200 mg; single dose, fasted, healthy volunteers): 1200 ng/mL

COc1cc(C(=O)NC2CCN(C)CC2)c(F)cc1Nc1ncc(C(F)(F)F)c(Oc2cccc3c2C(=O)N(C)C3)n1
Cmax (human; oral; 50 mg; single dose, patients): 312 nM

CC(C)(Sc1ccncc1-c1ccc(C#N)c2ccccc12)C(=O)O
Cmax (male human; oral; 5 mg; single dose, fasted, healthy volunteers): 72.9 ng/mL

CCO[C@H]1CCN(Cc2c(OC)cc(C)c3[nH]ccc23)[C@H](c2ccc(C(=O)O)cc2)C1
Cmax (human; oral; 100 mg; multiple doses, twice daily, patients): 2640 ng/mL

CO[C@H]1CC[C@H](N2C(=O)CNc3ncc(-c4ccc(C(C)(C)O)nc4)nc32)CC1
Cmax (human; oral; 30 mg; patients): 188 ng/mL

CC(C)(C(=O)N1CCOc2c(C#N)cncc2C1)C(F)F
Cmax (human; oral; 40 mg; single dose, fasted, healthy volunteers): 555 ng/mL

COc1cc2c(cc1OC)CN(CCc1ccc(NC(=O)c3cc(OC)c(OC)cc3NC(=O)c3cnc4ccccc4c3)cc1)CC2
Cmax (human; intravenous; 1 mg/kg; patients): 2200 nM

CC(C)(O)c1ccccc1-c1ccc2[nH]c(/C=C/c3ccc(C(F)(F)F)cc3)nc2c1
Cmax (male human; oral; 120 mg; single dose, fasted, healthy volunteers): 261 ng/mL

NS(=O)(=O)NCCNc1nonc1C(=NO)Nc1ccc(F)c(Br)c1
Cmax (human; oral; 300 mg; multiple doses, twice daily, steady state, patients): 2480 nM

Cc1ccc(C(=O)N(CCCN)[C@@H](c2oc3cc(Cl)ccc3c(=O)c2Cc2ccccc2)C(C)C)cc1
Cmax (human; intravenous; 4 mg/m²; single dose, patients, infusion): 489 ng/mL

CC(=O)Oc1ccccc1C(=O)O
Cmax (human; oral; 650 mg; healthy volunteers): 3480 ng/mL

FC(F)(F)c1ccc(CNc2ccc(Cc3c[nH]c4ncc(Cl)cc34)cn2)cn1
Cmax (human; oral; 1200 mg; multiple doses, patients): 8730 ng/mL

C[C@@]1(c2cc(NC(=O)c3ccc(C#N)cn3)ccc2F)C=CSC(N)=N1
Cmax (human; oral; 10 mg; single dose): 83.9 ng/mL

CCCCC1=NC2(CCCC2)C(=O)N1Cc1ccc(-c2ccccc2S(=O)(=O)Nc2noc(C)c2C)c(COCC)c1
Cmax (human; oral; 200 mg; single dose, fasted, healthy volunteers): 5150 ng/mL

O=C(O)C[C@H](O)C[C@H](O)/C=C/c1c(C2CC2)nc2ccccc2c1-c1ccc(F)cc1
Cmax (human; oral; 2 mg; single dose, fasted, healthy volunteers, tablet): 36.4 ng/mL

CCCCC[C@H](O)CC[C@@H]1[C@H]2Cc3cccc(OCC(=O)O)c3C[C@H]2C[C@H]1O
Cmax (human; inhaled; 18 µg; single dose, healthy volunteers): 0.43 ng/mL

CCn1c(=O)c(-c2cc(NC(=O)Nc3ccccc3)c(F)cc2Br)cc2cnc(NC)cc21
Cmax (human; oral; 20 mg; single dose, patients): 109 ng/mL

COC(=O)N[C@@H](C)CNc1nccc(-c2cn(C(C)C)nc2-c2cc(Cl)cc(NS(C)(=O)=O)c2F)n1
Cmax (human; oral; 50 mg; single dose): 482 ng/mL

CCc1nc2c(C)cc(N3CCN(CC(=O)N4CC(O)C4)CC3)cn2c1N(C)c1nc(-c2ccc(F)cc2)c(C#N)s1
Cmax (human; oral; 600 mg; single dose, fasted, healthy volunteers): 5800 ng/mL

COc1ccc([C@@H]2CN(C(=O)[C@@H](O)CO)C[C@@]2(C)[C@@H](C)O)cc1OC1CN(c2ccc(C)cn2)C1
Cmax (human; oral; 0.1 mg; single dose, healthy volunteers): 8.8 ng/mL

CC(C)n1cc(C#N)c2cc(-n3cc(C(=O)O)cn3)ccc21
Cmax (human; oral; 100 mg; single dose, fasted, healthy volunteers): 3520 ng/mL

CO[C@@H]1[C@H](OC(=O)N2CC(CCN3CCOCC3)C2)CC[C@]2(CO2)[C@H]1[C@@]1(C)O[C@@H]1CC=C(C)C
Cmax (human; subcutaneous; 0.2 mg; single dose, healthy volunteers): 0.45 ng/mL

C=C(F)C(=O)N1CCN(c2nc(OC[C@@H]3CCCN3C)nc3c2CCN(c2cccc4cccc(Cl)c24)C3)C[C@@H]1CC#N
Cmax (human; oral; 600 mg; single dose, fasted): 984 ng/mL
